Screening results: PubChem, several laboratories
Rows were chosen to be rich in hits. Some 2.5% of all compounds tested hit in one or more screens of this group.
JNK3 inh = inhibitors of human JNK3 kinase; P53779; purified JNK3 kinase activity, HTS; inhibition, % at 8 µM; 60,000 compounds, 0.61% hits; AID 746; in the data active = inhibition above about 17%;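 also: 0% = DMSO and 100% = reference inhibitor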
HEK293 NFkB inh = inhibitors of the PMA/ionomycin-induced NF-kB reporter in HEK293 cells. HEK-293 NF-kB luciferase reporter, luminescence. inhibition, % at 3 µM. 62,000 compounds, 0.21% hits;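 active = inhibition above the mean of all tested compounds plus 3 SD, cut at about 40% in these data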;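 also: 0% = stimulated DMSO wells and 100% = 10 µM reference inhibitor 5653914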
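Reagent: PMA plus ionomycin mix as NF-kB-activating stimulus. Assay system: NF-kB luciferase reporter HEK-293 cells. Technique: luminescence from luciferase substrate reagent. Incubation: 1 h compound pre-incubation, 16 h PMA/ionomycin at 37 °C. Benchmarks: DMSO only as uninhibited control, 10 µM reference inhibitor as full inhibition. Repeats: tested once.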
HER2 expr 66K = inhibitors of human Her2 kinase expression. P04626. SKBR-3 HER2 protein level, AlphaScreen, 18-24 h; active compounds read low. HER2 level % of control, % at 10 µM. 65,000 compounds, 0.69% hits. AID 645;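 active = HER2 level under 5% of the carrier-only control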;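 also: 100% = DMSO carrier and 0% = 500 nM PU-H71 HSP90 inhibitor; lower value means stronger loss of Her2 protein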
Target sequence (P04626 whole entry, looked up): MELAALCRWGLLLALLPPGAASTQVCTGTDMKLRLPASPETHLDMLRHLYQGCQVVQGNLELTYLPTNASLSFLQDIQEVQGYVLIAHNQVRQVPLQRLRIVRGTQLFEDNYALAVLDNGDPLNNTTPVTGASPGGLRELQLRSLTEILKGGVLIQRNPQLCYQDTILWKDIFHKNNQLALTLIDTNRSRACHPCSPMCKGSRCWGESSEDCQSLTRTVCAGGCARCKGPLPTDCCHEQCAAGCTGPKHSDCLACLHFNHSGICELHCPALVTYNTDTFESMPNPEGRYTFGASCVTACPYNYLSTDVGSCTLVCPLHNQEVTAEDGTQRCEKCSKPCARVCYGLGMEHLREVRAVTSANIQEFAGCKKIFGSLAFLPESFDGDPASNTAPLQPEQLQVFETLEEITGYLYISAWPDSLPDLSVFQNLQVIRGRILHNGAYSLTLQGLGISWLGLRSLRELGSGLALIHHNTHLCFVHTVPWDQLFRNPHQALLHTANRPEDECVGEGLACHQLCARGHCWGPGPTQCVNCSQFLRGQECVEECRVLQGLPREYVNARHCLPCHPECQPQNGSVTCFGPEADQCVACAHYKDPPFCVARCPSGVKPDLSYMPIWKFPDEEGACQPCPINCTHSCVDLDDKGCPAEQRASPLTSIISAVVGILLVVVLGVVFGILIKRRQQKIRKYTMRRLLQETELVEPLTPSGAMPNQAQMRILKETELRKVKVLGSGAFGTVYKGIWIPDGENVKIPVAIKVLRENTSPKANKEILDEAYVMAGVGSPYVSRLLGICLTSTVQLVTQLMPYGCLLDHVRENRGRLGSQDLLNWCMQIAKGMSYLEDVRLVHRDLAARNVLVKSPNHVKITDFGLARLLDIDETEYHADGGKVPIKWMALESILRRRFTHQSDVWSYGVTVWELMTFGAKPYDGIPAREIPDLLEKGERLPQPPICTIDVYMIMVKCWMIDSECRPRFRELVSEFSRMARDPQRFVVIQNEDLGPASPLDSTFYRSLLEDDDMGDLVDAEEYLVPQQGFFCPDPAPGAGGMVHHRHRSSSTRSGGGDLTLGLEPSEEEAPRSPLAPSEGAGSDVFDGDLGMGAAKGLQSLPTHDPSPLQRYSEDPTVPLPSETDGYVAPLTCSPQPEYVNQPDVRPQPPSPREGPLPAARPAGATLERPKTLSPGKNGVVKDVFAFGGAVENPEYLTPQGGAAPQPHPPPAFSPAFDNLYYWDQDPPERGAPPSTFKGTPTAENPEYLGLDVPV
Jurkat tox 60K = reduces viability or proliferation of Jurkat cells. Jurkat E6.1 viability, ATP luminescence, 48 h. inhibition, % at 4 µM. 56,000 compounds, 1.2% hits;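 active = inhibition above the mean inhibition of all tested compounds plus 3 SD, cut at about 28% in these data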
Hsp90 block = displaces geldanamycin probe from tumor Hsp90. P07900. inhibition, % at 30 µM. AID 429. 64,000 compounds, 0.35% hits. NCI-N417 lysate Hsp90, Cy3B-geldanamycin FP displacement;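 active = inhibition above 50%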;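 also: 0% = tracer plus lysate wells and 100% = tracer alone without lysate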
AP ELISA ortho = alternative pathway complement inhibition, orthogonal assay; Human serum alternative complement pathway, LPS-coated ELISA, C3 deposition; tested in compound mixtures; inhibition, % at 5 µM; 62,000 compounds, 0.08% hits;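 active = inhibition above 30% in each of the two pooled mixtures holding the compound, so the lower value exceeds 30%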;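 also: 0% = serum in Mg-EGTA without compound and 100% = EDTA serum blank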
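Assay system: human serum alternative complement pathway, C3 deposition on LPS-coated wells; Dosing: 5 µM per compound in ten-compound mixtures; Detection: Anti-C3 ELISA, OD 450 nm; Buffer or medium: Mg2+-EGTA GVB++ buffer containing human serum at 1:15 dilution; Timing: 1 h at 37 °C; Replication: two different pools per compound.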
* hit, by the source's call; nt = no result shown.

SMILES	JNK3 inh	HEK293 NFkB inh	HER2 expr 66K	Jurkat tox 60K	Hsp90 block	AP ELISA ortho
Cc1ccccc1Cn1c(=O)c2c(nc3n2CCN3Cc2ccco2)n(C)c1=O	-5	12	88	1	0	46
COc1cc(CSc2nnnn2-c2ccc(C)cc2)cc(OC)c1OC	1	44*	46	89*	-1	10
CCOc1ccccc1N1CC(O)=C(c2nc3ccccc3s2)C1=N	8	30	70	78*	-13	2
O=C(Nc1nc2c(s1)CCCC2)c1cccs1	4	-46	91	15	-1	12
Cc1cc2nnc(SCC(=O)NCc3ccco3)n2c2ccccc12	2	28	94	84*	-3	nt
O=C(Nc1ccc(S(=O)(=O)Nc2cnc3ccccc3n2)cc1)c1ccc(Br)o1	-1	7	97	-4	-6	2
Cc1onc(-c2ccccc2)c1C(=O)N1CCCc2ccccc21	4	17	110	1	-3	32*
Cc1ccc(-c2nnc3n2N=C(c2ccccc2)CS3)cc1	1	-5	95	10	1	15
COc1cc(CN/C(C)=C(\C#N)C(N)=O)cc(OC)c1OC	63*	10	101	2	0	-3
CN1CCC2=C(CCCC2CCc2ccc(Cl)c(Cl)c2)C1 (stereo unspecified)	nt	nt	nt	nt	0	nt
CNC(=O)CN(c1cccc(Br)c1)S(C)(=O)=O	0	-4	97	8	0	8
O=C(Nn1c(=S)[nH]c2ccccc2c1=O)c1ccncc1	-3	2	111	0	1	10
CC(=O)Nc1cnc2ccccc2n1	4	nt	87	nt	56*	nt
CCC(CC)NCCCNc1cc(OC)cc2cccnc12	nt	nt	nt	nt	10	nt
CCOc1ccc(C2C=C(c3ccc(C)cc3)Nc3nnnn32)cc1 (stereo unspecified)	3	5	85	-6	-4	19
COc1ccccc1-n1c(SCC(=O)NC(C)(C)C)nc(O)cc1=O	-4	7	-39*	-10	-7	4
Cc1csc(=Nc2ccc(S(=O)(=O)N3CCOCC3)cc2)n1Cc1ccco1	3	13	85	17	-6	12
CC(C)CCn1c(SCc2ccc(Cl)cc2)nc2c1c(=O)[nH]c(=O)n2C	5	18	44	0	-4	10
Cn1c(C(=O)NCc2cccs2)cc2oc3ccccc3c21	6	19	86	29*	-2	9
O=C(Cn1cnc2c(cnn2-c2ccc(F)cc2)c1=O)NCc1ccco1	11	-3	160	55*	-3	2
CSCC[C@H](NC(=O)NCc1ccc(F)cc1)C(=O)O	-1	3	-15*	7	3	7
O=c1cc(-c2ccccc2)[nH]c2ccccc12	2	30	40	93*	-1	1
CCOC(=O)c1c(C)[nH]sc1=S	19*	nt	134	nt	-2	nt
CCCOc1ccccc1C1CC(=O)NC2=C1C(=O)CCC2 (stereo unspecified)	-1	7	77	95*	-1	3
Cc1cc(NC(=O)COc2cccc(Oc3ccccc3)c2)no1	0	-4	119	50*	-4	6
SMILES	JNK3 inh	HEK293 NFkB inh	HER2 expr 66K	Jurkat tox 60K	Hsp90 block	AP ELISA ortho
COc1ccc(C2C(C(C)=O)=C(O)C(=O)N2CCN(C)C)cc1OC (stereo unspecified)	3	-7	114	2	-4	-12
NC[C@H](O)c1ccc(O)c(O)c1	nt	nt	nt	nt	29	nt
O=c1cc(-c2ccccc2)[nH]c2nc3ccccc3n12	19*	-10	75	47*	-4	-1
NC(=O)c1c(NC(=O)C2CCCO2)sc2c1CCC2 (stereo unspecified)	31*	6	84	-8	-20	13
O=C(c1ccccc1)C1C(=O)c2ccccc2C1=O	3	9	97	-2	1	12
O=C(CCCSc1nc(-c2ccco2)cc(C(F)(F)F)n1)Nc1ccc2c(c1)OCO2	0	8	69	0	-3	-12
O=C(CCn1c(=O)oc2ccccc21)N1CCN(c2ccccc2Cl)CC1	4	21	74	69*	-2	-17
COc1ccc(CCC(=O)NC2=NCCS2)cc1OC	3	15	89	-10	1	1
OCCCc1nc2n(n1)C(c1ccccc1)C=C(c1ccc(F)cc1)N2 (stereo unspecified)	1	12	-30*	5	-2	nt
Cc1ccc(-c2nc(-c3ccccn3)no2)cc1	-5	80*	73	35*	-1	6
N#CC1=C(N)Oc2cc(N)ccc2C1C1CC=CCC1 (stereo unspecified)	1	19	54	56*	-3	13
CCOc1ccccc1NC(=O)Cn1nnc(-c2ccc(OCC)c(OCC)c2)n1	8	-1	-20*	-10	0	-6
CCC1(C)Cc2c(sc3c2c(=O)n(C)c2nnc(SCC(=O)c4ccc(Cl)cc4)n32)CO1 (stereo unspecified)	-1	nt	69	nt	-2	nt
COc1cc(NS(=O)(=O)CC(C)C)c2ncccc2c1	nt	nt	nt	nt	1	nt
O=C(CCc1ccccc1)Nc1ccc(Cl)cn1	4	15	72	78*	-5	-16
Cc1ccc2c(CC(=O)NCc3ccco3)coc2c1C	-5	14	56	69*	0	2
CCOc1ccc(-c2nnn(CC(=O)c3ccc4c(c3)OCCO4)n2)cc1	5	16	99	-8	0	5
COC1(OC)N=C(N)C2(C#N)C(c3ccc4c(c3)OCO4)C12C#N (stereo unspecified)	20*	10	55	-13	-8	7
CCC(CC)C1C(C#N)=C(N)Oc2n[nH]c(C)c21 (stereo unspecified)	1	nt	132	nt	-2	2
COc1cccc(C(=O)NCc2cn3ccsc3n2)c1	16	5	99	-6	-1	7
O=C(COc1cc(Cl)c(Cl)cc1Cl)Nn1cnnc1	-1	14	85	-1	-20	16
Cc1ccc(NC(=O)COC(=O)c2ccn(C)n2)cc1	-6	7	72	4	2	5
COC(=O)C1=C(CN2CCCc3ccccc32)NC(=O)NC1c1ccc(F)cc1 (stereo unspecified)	-5	70*	96	0	-1	1
Cc1nc(NC(=O)c2ccco2)sc1C(=O)Nc1ccc(Br)cc1	-3	11	-3.0*	-3	2	12
COc1c(S(=O)(=O)n2nc(C)cc2C)ccc(Cl)c1Cl	-3	12	97	-6	-1	-6
Cc1cc(Cl)ccc1OCCCC(=O)NO	7	-7	78	93*	-1	13
CCc1nnc(NC(=O)Cn2nc(-c3ccccc3OC)ccc2=O)s1	5	-7	96	4	0	5
